Reference: ChEMBL document CHEMBL4190233, “Exploring the cycloheptathiophene-3-carboxamide scaffold to disrupt the interactions of the influenza polymerase subunits and obtain potent anti-influenza activity” (Eur J Med Chem, 2017)

What was measured:
[1] = Cytotoxicity against MDCK cells assessed as reduction in cell viability after 48 hrs by MTT assay; format: cell-based, Canis lupus familiaris; details: dog
Method in brief: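 MDCK cells, 2 x 10⁴/well, grown 24 h, then exposed to serial compound dilutions or DMSO in DMEM/10% FBS for 48 h at 37 °C. MTT (5 mg/mL in PBS) was added for 4 h, then cells were lysed in solubilization solution overnight at 37 °C and read at 620 nm.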

Influenza A virus = assay: Antiviral activity against Influenza A virus A/PR/8/34 (H1N1) infected in MDCK cells measured after 48 hrs post infection by plaque reduction assay; format: functional, organism-based; details: A/Puerto Rico/8/1934(H1N1)
Method in brief: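 MDCK cells, 5 x 10⁵/well, grown 24 h at 37 °C, washed in serum-free DMEM, then infected with A/PR/8/34 (Cambridge lineage) at 40 PFU/well for 1 h at 37 °C. Medium held TPCK-trypsin 1 μg/mL and 0.14% BSA, with compound at varied concentrations or DMSO. Overlay was the same medium plus 1.2% Avicel. At 48 h cells were formaldehyde-fixed and toluidine-blue stained. Plaques were counted against DMSO (100%).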

[2] = target: PA/PB1 (Influenza A virus (A/Puerto Rico/8/1934(H1N1)), UniProt P03431+P03433); assay: Inhibition of Influenza A virus 6His-tagged PA (239 to 716 residues)/GST-tagged PB1 (1 to 25 residues) protein-protein interaction expressed in Escherichia coli measured after overnight incubation by ELISA
[3] = Therapeutic index, ratio of CC50 for MDCK cells to EC50 for Influenza A virus A/PR/8/34 (H1N1) infected in MDCK cells; format: toxicity, cell-based; details: dog, read-out: Ratio CC50/EC50

Structure (SMILES) | CC50 at 48 h [1] [µM] | EC50 (Influenza A virus) [µM] | IC50 [2] [µM] | selectivity ratio [3]
CSCC[C@H](N)C(=O)N[C@@H](CC(=O)O)C(=O)N[C@H](C(=O)N[C@@H](CC(N)=O)C(=O)N1CCC[C@H]1C(=O)N[C@H](C(=O)N[C@@H](CC(C)C)C(=O)N[C@@H](CC(C)C)C(=O)N[C@@H](Cc1ccccc1)C(=O)N[C@@H](CC(C)C)C(=O)N[C@@H](CCCCN)C(=O)N[C@H](C(=O)N1CCC[C@H]1C(=O)N[C@@H](C)C(=O)N[C@@H](CCC(N)=O)C(=O)O)C(C)C)[C@@H](C)O)C(C)C | > 100 | 41 | – | –
O=C(Nc1sc2c(c1C(=O)Nc1ccccc1O)CCCCC2)c1ccccn1 | > 250 | 8.2 | 118 | –
CC(C)(C)NC(=O)c1c(NC(=O)c2ccccc2O)sc2c1CCCCC2 | > 250 | > 100 | 156 | –
O=C(Nc1sc2c(c1C(=O)Nc1nccs1)CCCCC2)c1ccccc1O | > 250 | 0.18 | 69 | > 1390
O=C(Nc1sc2c(c1C(=O)Nc1ccccc1O)CCCCC2)c1ccc(Cl)cc1 | 28 | 1.8 | 26 | –
O=C(Nc1sc2c(c1C(=O)NCc1ccccn1)CCCCC2)c1ccccc1O | > 250 | > 100 | 33 | –
O=C(Nc1sc2c(c1C(=O)Nc1ccccn1)CCCCC2)c1cccc(O)c1 | 248 | 22 | 23 | –
O=C(Nc1sc2c(c1C(=O)Nc1ccccn1)CCCCC2)c1ccccc1O | > 250 | 2.6 | 15 | > 96
O=C(Nc1sc2c(c1C(=O)Nc1ccccn1)CCCCC2)c1ccc(O)cc1 | > 250 | 19 | 26 | –
O=C(Nc1sc2c(c1C(=O)NC1CCCCC1)CCCCC2)c1ccccc1O | 172 | > 100 | 114 | –
O=C(Nc1sc2c(c1C(=O)N1CCN(c3ccccn3)CC1)CCCCC2)c1ccccc1O | 145 | > 100 | 197 | –
O=C(Nc1sc2c(c1C(=O)NCc1ccccc1)CCCCC2)c1ccccc1O | 172 | > 100 | 191 | –
O=C(Nc1sc2c(c1C(=O)Nc1ccc(Cl)cc1)CCCCC2)c1ccccc1O | > 250 | 1.2 | 18 | > 200
O=C(Nc1sc2c(c1C(=O)Nc1ccccc1)CCCCC2)c1ccccc1O | > 250 | 30 | 58 | –
COc1ccccc1C(=O)Nc1sc2c(c1C(=O)Nc1ccccn1)CCCCC2 | 147 | 86 | 22 | –
COc1ccccc1NC(=O)c1c(NC(=O)c2ccc(Cl)cc2)sc2c1CCCCC2 | > 250 | 24 | 45 | –
CC(C)NC(=O)c1c(NC(=O)c2ccccc2O)sc2c1CCCCC2 | > 250 | > 100 | > 200 | –
Nc1ccc(C(=O)Nc2sc3c(c2C(=O)Nc2ccccn2)CCCCC3)cc1 | > 250 | 0.26 | 65 | –
Nc1ccccc1C(=O)Nc1sc2c(c1C(=O)Nc1ccccn1)CCCCC2 | > 250 | 101 | > 200 | –
COc1ccccc1C(=O)Nc1sc2c(c1C(=O)Nc1ccc(Cl)cc1)CCCCC2 | > 250 | 82 | 78 | –
CN1CCN(C(=O)c2c(NC(=O)c3ccccc3O)sc3c2CCCCC3)CC1 | > 250 | 94 | > 200 | –
O=C(Nc1sc2c(c1C(=O)Nc1ccc(F)cc1)CCCCC2)c1ccccc1O | > 250 | 1.2 | 20 | > 200
NC(=O)c1ncn([C@@H]2O[C@H](CO)[C@@H](O)[C@H]2O)n1 [RIBAVIRIN] | > 250 | 10 | – | –
